Source: ChEMBL document CHEMBL2046305, “Discovery of selective menaquinone biosynthesis inhibitors against Mycobacterium tuberculosis” (J Med Chem, 2012)
≈ marks a conversion by molar mass, not a printed value. Calls of active or inactive are those of the source. The calls are words filed in the database; no cut-off is given here.

Experiments:
[1] = system: Mycobacterium tuberculosis; test: Bactericidal activity against Mycobacterium tuberculosis; assay type: functional
Staphylococcus aureus [2] = test: Bactericidal activity against Staphylococcus aureus; assay type: functional
Staphylococcus aureus [3] = test: Inhibition of Staphylococcus aureus MenA using [3H]farnesyl and DHNA as substrate at 100 uM after 2 hrs
Method in brief: (§1)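 Membrane fraction from mid-log cultures in 7H9/OADC, washed in saline, sonicated in MOPS pH 8/sucrose/MgCl2/2-mercaptoethanol buffer, spun 15,000 g then 200,000 g; the fraction was the enzyme source. DHNA (500 μM stock), MgCl2, 0.1% CHAPS, Tris pH 8, farnesyl diphosphate (200 μM stock) and inhibitor, 2 h at 37 °C. Quenched with 0.1 M AcOH/MeOH, extracted with hexanes, DMMK measured.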

[4] = system: Mycobacterium tuberculosis; test: Inhibition of Mycobacterium tuberculosis MenA using [3H]farnesyl and DHNA as substrate at 100 uM after 2 hrs; method in brief: as §1
[5] = Inhibition of Mycobacterium tuberculosis MenA using [3H]farnesyl and DHNA as substrate after 2 hrs; method in brief: as §1
Staphylococcus aureus [6] = test: Antibacterial activity against Staphylococcus aureus Seattle 1945 ATCC 25923 by agar plate diffusion method; assay type: functional
[7] = system: Mycobacterium tuberculosis; test: Antibacterial activity against Mycobacterium tuberculosis H37Rv ATCC 27294 by microplate alamar blue assay; assay type: functional
Method in brief: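 Colorimetric microplate assay run under aerobic conditions; growth scored by the colour change of resazurin. Compounds showing at least 90% inhibition in a preliminary screen were retested at lower concentrations to give the MIC.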

[8] = system: Mycobacterium tuberculosis; test: Antibacterial activity against non-replicating Mycobacterium tuberculosis H37Rv ATCC 27294 by low oxygen recovery assay; assay type: functional
Escherichia coli [9] = test: Growth inhibition of Escherichia coli Seattle ATCC 25922 at 5 to 10 ug/ml by microplate alamar blue assay; assay type: functional, organism-based
Escherichia coli [10] = test: Growth inhibition of Escherichia coli Seattle ATCC 25922 at 5 to 10 ug/ml by microplate alamar blue assay in presence of 50 uM VK2; assay type: functional, organism-based
Method in brief: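 E. coli grown with inhibitor under anaerobic conditions; rescue tested by supplementing with menaquinone (VK2, 50 μM).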

Vero = test: Cytotoxicity against african green monkey Vero cells after 72 hrs by MTT assay; assay type: cell-based; details: Chlorocebus sabaeus
Method in brief: (§2)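 Cell viability after 72 h exposure, tested at 10 times the H37Rv MIC; read-out was cellular conversion of MTT into formazan.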

HepG2 = test: Cytotoxicity against human HepG2 cells after 72 hrs by MTT assay; assay type: cell-based; details: HepG2, 72 h; method in brief: as §2
[11] = Selectivity ratio of IC50 for human HepG2 cells to IC50 for Mycobacterium tuberculosis […]; assay type: ADME, cell-based; details: read-out: Ratio IC50
[12] = Selectivity ratio of IC50 for african green monkey Vero cells to IC50 for Mycobacterium tuberculosis […]; assay type: ADME, cell-based; details: read-out: Ratio IC50
[13] = system: Mycobacterium intracellulare; test: Antibacterial activity against Mycobacterium intracellulare ATCC 15984 by microplate alamar blue assay; assay type: functional
[14] = system: Mycolicibacterium smegmatis; test: Antibacterial activity against Mycobacterium smegmatis by microplate alamar blue assay; assay type: functional
[15] = system: Mycobacterium tuberculosis; test: Ratio of MIC for rifampicin to compound MIC for non-replicating Mycobacterium tuberculosis H37Rv ATCC 27294 by low oxygen recovery assay; assay type: functional
Escherichia coli [16] = test: Antibacterial activity against Escherichia coli Seattle ATCC 25922 at 12.5 ug/ml by oxygen consumption assay; assay type: functional, organism-based

Compound | MIC [1] [µg/mL] | MIC (Staphylococcus aureus [2]) [µg/mL] | inhibition (Staphylococcus aureus [3]) | inhibition [4] | IC50 [5] [µM] | MIC (Staphylococcus aureus [6]) [µg/mL] | MIC [7] [µg/mL] | MIC [8] [µg/mL] | growth inhibition (GI) (Escherichia coli [9]) | growth inhibition (GI) (Escherichia coli [10]) | IC50 (Vero) [µg/mL] | IC50 (HepG2) [µg/mL] | selectivity ratio [11] | selectivity ratio [12] | MIC [13] [µg/mL] | MIC [14] [µg/mL] | Ratio [15] | Activity (Escherichia coli [16])
CCCCCCCC(O)c1cccc(CN2CCC(COc3ccc(C(=O)c4ccc(Cl)cc4)c(Cl)c3)CC2)c1 (racemic) | 8 (≈ 13.7 µM) | > 50 | inactive | Active | 20 | > 60 | 12.5 (≈ 21.5 µM) | 1.88 (≈ 3.23 µM) | Active | inactive |  |  |  |  |  |  |  | 
CCCCC(O)CN1CCC(COc2ccc(C(=O)c3ccc(Cl)cc3)c(Cl)c2)CC1 (racemic) | 0.5 (≈ 1.08 µM) | > 50 | inactive | Active | 15 | > 60 | 6.25 (≈ 13.5 µM) | 2.82 (≈ 6.07 µM) | Active | inactive |  |  |  |  |  |  |  | 
CC(C)=CC(O)C/C(C)=C/CC/C(C)=C/Cc1c(C)n(O)c2ccccc2c1=O (centres undefined) [AURACHIN RE] | 25 (≈ 63.2 µM) | 3.1 (≈ 7.84 µM) |  |  |  |  |  |  |  |  |  |  |  |  |  |  |  | 
CCCCCC[C@H](CN1CCC(COc2cccc(/C(=N\OC)c3ccc(Cl)cc3)c2)CC1)OC(N)=O |  |  | inactive | Active | 1.2 | > 60 | 2.31 (≈ 4.36 µM) | 0.85 (≈ 1.6 µM) | Active | inactive | 25 (≈ 47.2 µM) | 25 (≈ 47.2 µM) | > 10 | > 10 | 6.5 (≈ 12.3 µM) | 6.5 (≈ 12.3 µM) |  | 
C=CCN(C)CCCCCCCCOc1ccc(C(=O)c2ccc(Cl)cc2)c(Cl)c1 | 0.5 (≈ 1.11 µM) | 15.5 (≈ 34.6 µM) |  |  |  |  |  |  |  |  |  |  |  |  |  |  |  | 
CCCCCC[C@H](CN1CCC(COc2cccc(C(=O)c3ccc(Cl)cc3)c2)CC1)OC(N)=O |  |  | inactive | Active | 1.5 | > 60 | 2.31 (≈ 4.61 µM) | 0.85 (≈ 1.7 µM) | Active | inactive | 7.5 (≈ 15 µM) | 7.5 (≈ 15 µM) |  |  | 6.5 (≈ 13 µM) | 6.5 (≈ 13 µM) | 1.7 | Active
COc1ccc(CCNCCCOCCCCOc2ccc(C(=O)c3ccc(Cl)cc3)c(Cl)c2)cc1 | 15.5 (≈ 29.2 µM) | 0.5 (≈ 0.943 µM) |  |  |  |  |  |  |  |  |  |  |  |  |  |  |  | 
CCCCCC[C@@H](CN1CCC(COc2ccc(C(=O)c3ccc(Cl)cc3)c(Cl)c2)CC1)OC(N)=O |  |  | inactive | Active | 1.5 | > 60 | 1.5 (≈ 2.8 µM) | 1.45 (≈ 2.71 µM) | Active | inactive |  |  |  |  |  |  |  | Active
CCCCC(O)CN1CCC(COc2cccc(C(=O)c3ccc(Cl)cc3)c2)CC1 (racemic) | 8 (≈ 18.6 µM) | > 50 | inactive | Active | 15 | > 60 | 12.5 (≈ 29.1 µM) | 5.2 (≈ 12.1 µM) | Active | inactive |  |  |  |  |  |  |  | 
O=C(c1ccc(Cl)cc1)c1ccc(OCc2cccc(CN3CCC(N4CCCCC4)CC3)c2)cc1Cl | 8 (≈ 14.9 µM) | 15.5 (≈ 28.8 µM) |  |  |  |  |  |  |  |  |  |  |  |  |  |  |  | 
CCCCCCCC(O)c1cccc(CN2CCC(COc3cccc(C(=O)c4ccc(Cl)cc4)c3)CC2)c1 (racemic) | 8 (≈ 14.6 µM) | > 50 | inactive | Active | 15 | > 60 | 12.5 (≈ 22.8 µM) | 1.88 (≈ 3.43 µM) | Active | inactive |  |  |  |  |  |  |  | 
COc1ccc(CCNC(CO)c2cccc(COc3cccc(C(=O)c4ccc(Cl)cc4)c3)c2)cc1 (racemic) | 8 (≈ 15.5 µM) | > 50 | inactive | Active | 15 | > 60 | 12.5 (≈ 24.2 µM) | 3 (≈ 5.81 µM) | Active | inactive |  |  |  |  |  |  |  | 
CCCCCCC[C@@H](O)c1cccc(CN2CCC(COc3cccc(/C(=N\OC)c4ccc(Cl)cc4)c3)CC2)c1 |  |  | inactive | Active | 15 | > 60 | 6.25 (≈ 10.8 µM) | 1.43 (≈ 2.48 µM) | Active | inactive |  |  |  |  |  |  |  | 
CCCCCC[C@@H](CN1CCC(COc2cccc(C(=O)c3ccc(Cl)cc3)c2)CC1)OC(N)=O |  |  | inactive | Active | 9 | > 60 | 12.5 (≈ 24.9 µM) | 2.94 (≈ 5.87 µM) | Active | inactive |  |  |  |  |  |  |  | 
O=C(c1ccc(Cl)cc1)c1ccc(OC/C=C/COCCCNCCc2ccc(F)cc2)cc1Cl | 8 (≈ 15.5 µM) | 0.5 (≈ 0.968 µM) |  |  |  |  |  |  |  |  |  |  |  |  |  |  |  | 
CCCC[C@@H](O)CN1CCC(COc2ccc(C(=O)c3ccc(Cl)cc3)c(Cl)c2)CC1 |  |  | inactive | Active | 7.5 | > 60 | 6.25 (≈ 13.5 µM) | 2.85 (≈ 6.14 µM) | Active | inactive |  |  |  |  |  |  |  | 
CCCCCC[C@@H](O)CN1CCC(COc2cccc(C(=O)c3ccc(Cl)cc3)c2)CC1 |  |  | inactive | Active | 9 | > 60 | 6.2 (≈ 13.5 µM) | 5.59 (≈ 12.2 µM) | Active | inactive |  |  |  |  |  |  |  | 
